Assay outcomes deposited in PubChem BioAssay by The Scripps Research Institute Molecular Screening Center.
A selection: hits, their analogues and other compounds. The true share with any hit is near 2%.
UHRF1 binding – UHRF1 methylated DNA binding inhibitors, primary screen, counter-screen for MBD2 inhibitor project, biochemical, TR-FRET, human UHRF1, single concentration. E3 ubiquitin-protein ligase UHRF1 (Homo sapiens), Q96T88. UHRF1 binding to methylated oligo. inhibition, % at 4.4 µM. hit rate 0.75% among 370,000. AID 687016, 2013;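 also: UHRF1 SRA domain binding a hemimethylated CpG hairpin DNA probe; 0% = median of test compound wells and 100% = reference inhibitor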
LEDGF integ inh – blockers of LEDGF/p75-dependent integrase strand transfer – biochemical, TR-FRET, high throughput, primary screen; HIV-1 integrase (with human LEDGF/p75); TR-FRET IN-LEDGF/p75 DNA integration, Eu/Cy5; inhibition, % at 3.7 µM; hit rate 0.64% among 370,000; AID 743269, 2014;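 active = inhibition above the screen-wide mean plus 3 SD, cut at about 13% in these data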;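 also: signal is the Cy5 over europium emission ratio at 671 and 618 nm; 0% = plate median of compound wells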
ASAP1 GAP inh – inhibitors of human ASAP1 ArfGAP activity, primary screen, biochemical, fluorescence polarization; Arf-GAP with SH3 domain, ANK repeat and PH domain-containing protein 1 (Homo sapiens), …; AID 624377, 2012; ASAP1-stimulated ARF1 GTP hydrolysis, GDP FP detection; inhibition, % at 16.5 µM; hit rate 0.19% among 360,000; in the data active = inhibition above about 25%;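 also: 0% = vehicle with enzyme and substrate and 100% = no enzyme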
TDP2 inh – human TDP2 enzyme inhibitors, primary screen, biochemical, epi absorbance, recombinant enzyme | Tyrosyl-DNA phosphodiesterase 2 (Homo sapiens), O95551 | inhibition, % at 12.8 µM | hit rate 0.34% among 370,000 | T5PNP hydrolysis, p-nitrophenol absorbance 415 nm | AID 720702, 2013;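 active = inhibition above the mean of all tested compounds plus 3 SD, set per campaign, cut at about 25% in these data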;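 also: 0% = DMSO with enzyme and 100% = buffer with substrate but no TDP2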
Target sequence (O95551 whole entry, looked up): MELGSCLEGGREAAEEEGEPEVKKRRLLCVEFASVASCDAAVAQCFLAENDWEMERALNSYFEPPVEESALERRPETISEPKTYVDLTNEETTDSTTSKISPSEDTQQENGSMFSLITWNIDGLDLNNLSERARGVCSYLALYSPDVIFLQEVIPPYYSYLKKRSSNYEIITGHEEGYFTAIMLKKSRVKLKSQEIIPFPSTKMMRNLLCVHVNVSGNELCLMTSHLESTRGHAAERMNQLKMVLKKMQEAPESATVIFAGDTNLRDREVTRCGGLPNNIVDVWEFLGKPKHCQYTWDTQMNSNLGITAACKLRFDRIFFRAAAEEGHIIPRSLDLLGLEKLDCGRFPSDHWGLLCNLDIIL
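Incubation: 2 h at 37 °C; Test system: recombinant human TDP2; Quantity: enzyme 120 nM; Read-out basis: percent inhibition; Medium: 50 mM Tris-HCl pH 7.5 with Mg2+, KCl, DTT, BSA; Repeats: single replicate; Compound: 12.8 µM single point, 1% DMSO; Signal: epi absorbance; Reagent: 5 mM T5PNP chromogenic substrate; Benchmarks: no-enzyme high, DMSO-plus-enzyme low.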
ARFGAP1 inh – inhibitors of rat ARFGAP1 GAP activity, primary screen, biochemical, fluorescence polarization, GDP tracer; ADP-ribosylation factor GTPase-activating protein 1 (Rattus norvegicus), Q62848; Arfgap1-stimulated ARF1 GTP hydrolysis, GDP FP detection; inhibition, % at 16.5 µM; hit rate 0.26% among 360,000; AID 651572, 2012;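 active = inhibition above a per-plate limit, mean inhibition of low control wells plus 3 SD, cut at about 25% in these data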;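 also: 0% = DMSO wells with enzyme and 100% = wells lacking Arfgap1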
Target sequence (Q62848 1-136 limits assumed): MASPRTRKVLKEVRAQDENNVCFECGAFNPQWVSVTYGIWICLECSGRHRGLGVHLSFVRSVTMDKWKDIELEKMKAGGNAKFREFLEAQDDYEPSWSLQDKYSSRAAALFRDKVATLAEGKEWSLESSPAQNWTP
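Material: rat Arfgap1 catalytic domain, aa 1-136; also added: human ARF1(Δ1-17)-GTP substrate; compound dosing: one concentration, 16.5 µM, DMSO 1.26%; incubation: GTP hydrolysis reaction 2 h at 25 °C; measured by: Tracer-displacement fluorescence polarization with EDTA stop, 620/688 nm; evaluation: % inhibition from polarization; repeats: one replicate per compound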
MBD2 inh – inhibitors of MBD2 binding to methylated DNA, primary screen, biochemical, TR-FRET, DNA-binding domain, human | inhibition, % at 4.4 µM | MBD2 binding to methylated oligonucleotide | hit rate 0.31% among 370,000 | AID 686964, 2013 | Methyl-CpG-binding domain protein 2 (Homo sapiens), Q9UBB5; in the data active = inhibition above about 13%
UHRF1 ctr MBD2 – UHRF1 methylated DNA binding inhibitors, counter-screen for MBD2 inhibitor project, biochemical, TR-FRET, human UHRF1; hit rate 25% among 1,000; inhibition, % at 4.4 µM; UHRF1 binding to methylated oligonucleotide; AID 720530, 2013; shares compounds with MBD2 inh;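 also: UHRF1 SRA domain binding a labeled hemimethylated CpG hairpin DNA; 0% = vehicle only and 100% = reference inhibitor with vehicle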
MBD2 DBD conf – inhibitors of MBD2 binding to methylated DNA, confirmation, biochemical, TR-FRET, DNA-binding domain, human. TR-FRET MBD2-DBD binding to methylated oligonucleotide. hit rate 26% among 1,000. shares compounds with MBD2 inh. inhibition, % at 4.4 µM; in the data active = inhibition above about 14%
* hit, by the source's call; nt = not tested or not shown. Rule as the data show it, unless noted: active = inhibition above about 21%; inactive = the rest.

SMILES	UHRF1 binding	LEDGF integ inh	ASAP1 GAP inh	TDP2 inh	ARFGAP1 inh	MBD2 inh	UHRF1 ctr MBD2	MBD2 DBD conf
Cc1ccc2nc(Cl)c3cc(C(=O)NCCCN4CCCC4)sc3c2c1	-4	-3	-3	-11	6	15*	8	16*
CC(C)C(=O)NCCCc1ccccc1	1	1	-6	0	0	3	nt	nt
CCOC(=O)c1c(NC(=O)C2CCCCC2)sc2c1CCN(C(C)C)C2	2	0	4	-2	4	16*	5	5
O=C(COC(=O)CNC(=O)c1ccc(Cl)cc1)Nc1ccc(Cl)cc1C(F)(F)F	1	4	-12	6	16	61*	9	1
CCCCOc1ccc(C(=O)Nc2ccc(N3CCN(C(=O)C(C)C)CC3)cc2)cc1	-2	0	-16	-12	-7	33*	8	4
c1ccc2c(c1)C1=NCCN1c1ccccc1-2	-12	-2	6	6	-10	26*	-1	39*
Cn1c(Cc2cccs2)nnc1SCC(=O)N1CCCc2ccccc21	3	3	1	7	9	3	nt	nt
FC(F)Sc1nc2ccccc2[nH]1	0	-3	1	9	7	40*	9	6
COc1ccc2c(c1)CC/C(=C\c1ccc(OC)c(Cn3cccn3)c1)C2=O	15	2	14	-2	7	5	nt	nt
O=C(Oc1ccc(-c2cnc3ccccc3n2)cc1)c1cc([N+](=O)[O-])ccc1Cl	0	0	-6	9	-2	3	nt	nt
CCc1nccn1CC(=O)c1ccc(O)c(O)c1	13	1	nt	-9	nt	4	nt	nt
Cc1nn(-c2ccccc2)c2sc(C(=O)NC3CCCc4ccccc43)cc12 (centres undefined)	1	-5	nt	4	nt	6	nt	nt
O=C(NC1CCCCCC1)C1CCC(CNS(=O)(=O)c2ccc(Br)s2)CC1 (centres undefined)	23*	-1	-3	-3	-1	14*	4	2
COCCCNC(=O)CCc1c(C)c2cc3c(C)coc3cc2oc1=O	-1	1	7	-2	9	13*	1	5
CCCCNC(=O)C[C@H]1C[C@@]2(C(=O)OC)C(=C[C@H](COCc3ccccc3)O[C@@H]2C)N(Cc2cccc3ccccc23)C1=O	-2	-3	nt	2	nt	5	nt	nt
Cc1ccc2nc(-c3ccc(Cl)cc3)c(Cc3ccccc3C(F)(F)F)n2c1	15	-1	-6	-1	6	6	nt	nt
O=C(CSc1nc2ccccc2nc1N1CCOCC1)N1CCN(S(=O)(=O)c2cccc([N+](=O)[O-])c2)CC1	-2	-1	nt	-3	nt	1	nt	nt
CSCC[C@H](NC(=O)[C@H]1CC[C@H](CNC(=O)[C@@H]2CCCN2)CC1)C(=O)O	4	2	-3	-10	-2	3	nt	nt
Cc1ccccc1CNC(=S)OC1CCC12CCC(c1ccccc1)CC2 (centres undefined)	1	-2	nt	11	nt	3	nt	nt
CC1=C(C(=O)N(C)C)CC(CC(=O)NC(c2ccccc2)c2ccccc2)C(=O)N1Cc1ccc(F)cc1 (centres undefined)	24*	-3	1	-7	3	14*	11	3
CCc1ccc(NC(=O)CCCN2C(=S)NC(C)(C)CC2C)cc1 (centres undefined)	2	4	-2	-14	2	19*	3	3
Cc1[nH]n(-c2ccccc2)c(=O)c1C(C[N+](=O)[O-])c1ccc(Br)cc1 (centres undefined)	-5	-1	6	22	20	-2	nt	nt
C[C@@H]1CN([C@@H](C)CO)C(=O)CCCn2cc(nn2)CO[C@H]1CN(C)C(=O)C1CC1	0	1	9	0	0	13*	4	1
Cc1ccc(-n2nc(C)cc2NC(=O)c2ccc(C)s2)cc1	-2	0	-12	0	4	34*	5	6
Cc1ccc(C(=O)NCc2ccc3c(c2)OCO3)c(Cl)c1	22*	-4	-2	3	1	15*	6	5
SMILES	UHRF1 binding	LEDGF integ inh	ASAP1 GAP inh	TDP2 inh	ARFGAP1 inh	MBD2 inh	UHRF1 ctr MBD2	MBD2 DBD conf
COc1cc2nc(N3CCNCC3)nc(N)c2cc1OC	14	-1	6	11	2	14*	32*	27*
O=C(Nc1c(-c2ccc(C(F)(F)F)cc2)nc2ncccn12)c1ccc(F)cc1	-2	-1	nt	10	nt	-8	nt	nt
Cc1ccc(C(=O)N/C(=C\c2ccccc2)C(=O)OCc2ccccc2)cc1	14	0	8	7	8	14*	6	4
CCN1CCN(Cc2ccc(NC(=O)c3ccc(C)c(NC(=O)c4nccn4C)c3)cc2C(F)(F)F)CC1	3	4	-2	-2	5	8	nt	nt
CC(C)(C)C1CCc2onc(C(=O)NCc3ccc(F)cc3)c2C1 (centres undefined)	17	1	-12	-12	3	17*	2	2
O=[N+]([O-])c1cnc2ccccc2c1Sc1ccccc1	-8	1	nt	6	nt	1	nt	nt
CCOC(=O)C1CCN(CC(=O)Nc2c(C(=O)OC)[nH]c3cccc(Cl)c23)CC1	-1	2	9	-8	0	14*	3	6
CCc1nnn2c1Cn1c3ccccc3c(=O)n1[C@@H](C(C)C)C2	4	1	nt	3	nt	-5	nt	nt
CCC[C@H]1[C@@H](NC(=O)/C=C/c2ccccc2)CC[C@@]23CCCN2C(=O)CCC[C@@H]13	-2	-1	nt	0	nt	0	nt	nt
CCOC(=O)c1c(NC(=O)c2ccc(S(=O)(=O)N3CCOCC3)cc2)sc2c1CCN(C(C)C)C2	25*	0	-9	1	-13	20*	34*	27*
Cc1ccccc1CN1CCCCC(NC(=O)c2ccc(COc3ccccc3)cc2)C1=O (centres undefined)	2	-2	nt	7	nt	2	nt	nt
